# In publication PMC6435032 (Cancer prevention research (Philadelphia, Pa.), 2018):
# What was measured:
# NQO1 [1] = conditions: Sprague-Dawley rats; cited from earlier work
# [2] = system: NAD(P)H quinone oxidoreductase (NQO1); assay: NQO1 activity in liver tissue of ACI rats; format: in vivo; conditions: EB 1 mg/kg/day sc, 4 days, vs vehicle
# CYP1B1 [3] = assay: CYP1B1 mRNA expression in mammary tissue, RT-qPCR; format: in vivo; conditions: ACI rats, 4 days
# Procedure, shortened: (§1)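 Female ACI rats (5 weeks old, acclimated 1 week, phytoestrogen-free AIN-76A diet, n=6/group) received sc EB 1 mg/kg/day, sc test compound 80 mg/kg/day or gavaged extracts 2 g/kg/day for 4 days. Vehicles were sesame oil sc, or 50% corn oil with 50% PEG/H2O by gavage. Rats were killed day 5; mammary mRNA was measured by TaqMan RT-qPCR with ACTB probe; mean ± SEM, ANOVA/Dunnett or t-test.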
# CYP1A1 [4] = assay: CYP1A1 mRNA expression in mammary tissue, RT-qPCR; format: in vivo; conditions: ACI rats, 4 days
# Procedure, shortened: as §1
# [5] = system: NAD(P)H quinone oxidoreductase (NQO1); assay: NQO1 activity in mammary gland of ACI rats; format: in vivo; conditions: 4 days
# Procedure, shortened: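 Female ACI rats (n=6/group) were dosed 4 days: EB 1 mg/kg/day sc, alone or with the test compound at 80 mg/kg/day sc or extracts at 2 g/kg/day by gavage. Sesame oil or corn oil/PEG was the vehicle. Frozen mammary tissue was homogenized; NQO1 activity was read at 610 nm in clear supernatant (30 µg protein). Results are fold induction relative to control; mean ± SEM.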
# XRE-luciferase reporter = conditions: HepG2 cells; cited from earlier work
# [6] = system: estrogen oxidative metabolism; conditions: MCF-10A cells; cited from earlier work
# P450 1A2 = conditions: cited from earlier work
# [7] = system: estrogen oxidative metabolism (2-MeOE1); assay: 2-MeOE1 in serum by LC-MS/MS; format: in vivo; conditions: ACI rats, 4 days, co-administered with EB 1 mg/kg/day; GG, GI 2 g/kg/day, LicA 80 mg/kg/day
# [8] = LicA metabolites in serum, liver and mammary gland, UHPLC-MS/MS; format: in vivo; conditions: ACI rats, sc administration of LicA
# Procedure, shortened: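 ACI rats got the test compound sc at 80 mg/kg/day with EB 1 mg/kg/day sc for 4 days and were killed day 5. Serum, and liver or mammary homogenates in 70% aqueous methanol with 0.1% formic acid, were spiked with naringenin. They were precipitated with ice-cold ACN (15 min, 13000 x g, 4 °C), dried under nitrogen and reconstituted in 20% ACN. Metabolites were profiled by UHPLC-MS/MS on C18.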
# [9] = format: in vivo; conditions: ACI rats after GG or GI 2 g/kg/day gavage + EB for 4 days
# Procedure, shortened: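 Female ACI rats (n=6/group) got extracts 2 g/kg/day by gavage plus sc EB 1 mg/kg/day for 4 days. Serum, liver and mammary homogenates (70% aqueous methanol, 0.1% formic acid) were spiked with naringenin internal standard and protein-precipitated with ice-cold ACN. Supernatant was dried, taken up in 20% ACN and analysed by UHPLC-MS/MS, negative ESI, SRM. Extracts were run at 10 μg/mL in 50% methanol.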
# E2/E1 levels = E2/E1 levels in serum by LC-MS/MS; format: in vivo; conditions: ACI rats, 4 days, co-administered with EB
# CYP1B1 [10] = format: cell-based, human; conditions: MCF-10A cells, compound 20 µM, 24 h; for Induction of CYP1B1 expression: relative to control
# P450 3A4 [11] = conditions: HepG2 cells; cited from earlier work
# P450 3A4 [12] = conditions: cited from earlier work
# CYP1A1 [13] = format: cell-based, human; conditions: MCF-10A cells, compound 20 µM, 24 h; for Increase of CYP1A1 expression: relative to control
# NQO1 [14] = conditions: cited from earlier work
# CYP1A1 [15] = conditions: female Sprague-Dawley rats; cited from earlier work
# NQO1 [16] = conditions: previous in vitro studies; cited from earlier work
# NQO1 [17] = conditions: Sprague-Dawley rats; cited from earlier work; remark: listed apart in the source
# [18] = with EB, GG, GI 2 g/kg/day, LicA 80 mg/kg/day
smiles,measurement,setting,value
O=c1cc(-c2ccc(Br)cc2)oc2ccccc12 [4’bromoflavone],NQO1 induction in liver tissues,NQO1 [1],significant NQO1 induction
"C[C@]12CC[C@@H]3c4ccc(OC(=O)c5ccccc5)cc4CC[C@H]3[C@@H]1CC[C@@H]2O [EB, estradiol benzoate, reference compound]",Effect of EB alone on NQO1 activity in liver tissue,[2],did not affect the NQO1 activity significantly
same,"CYP1B1 expression in mammary tissue, fold lower than the vehicle control group",CYP1B1 [3]; EB 1 mg/kg/day,5 fold
same,"CYP1A1 expression in mammary tissue, fold lower than the vehicle control group",CYP1A1 [4]; EB 1 mg/kg/day,3 fold
same,Effect of EB on NQO1 activity in the mammary gland,"[5]; EB 1 mg/kg/day, vs vehicle",slightly reduced
"C=CC(C)(C)c1cc(/C=C/C(=O)c2ccc(O)cc2)c(OC)cc1O [LicA, licochalcone A]",XRE-luciferase reporter activity,XRE-luciferase reporter,inhibited
same,Down-regulation of CYP1B1 expression in mammary tissue compared to the EB treatment group,CYP1B1 [3]; [18],no statistical difference
same,Effect on estrogen oxidative metabolism,[6],inhibited
same,Upregulation of CYP1A1 in mammary tissue compared to the EB treatment group,CYP1A1 [4]; [18],no statistical difference
same,Induction of NQO1 activity in mammary tissue,"[5]; co-treatment with EB, GG, GI 2 g/kg/day, LicA 80 mg/kg/day",No induction
same,Inhibition of P450 1A2 activity,P450 1A2,moderately inhibited
same,"Reduction of 2-MeOE1 in serum, of the EB treatment group",[7],~70%
same,GSH conjugate in the liver,[8],major metabolite
same,GSH conjugate in the serum and mammary tissues,[8],minor metabolite
same,"Main metabolism in serum, liver and mammary tissues",[8],glucuronidation reactions dominated
same,Sulfation in mammary tissue,[8],not detectable
same,Sulfation in serum and liver,[8],minor
same,Presence in liver and mammary tissues (qualitative),[9],available
same,Effect on E2/E1 levels in serum,E2/E1 levels,only slightly influenced
same,"CYP1B1 expression, fold lower than basal levels",CYP1B1 [10],10 fold
same,P450 3A4 gene expression,P450 3A4 [11],decreased
same,Inhibition of P450 3A4 activity,P450 3A4 [12],moderately inhibited
same,"CYP1A1 expression, fold lower than basal levels",CYP1A1 [13],34 fold
"O=C(/C=C/c1ccc(O)cc1)c1ccc(O)cc1O [LigC, isoliquiritigenin]",Effect on estrogen oxidative metabolism,[6],increase
same,Induction of NQO1 activity in in vivo models,NQO1 [14],didn’t induce
same,Inhibition of P450 1A2 activity,P450 1A2,weakly
same,Presence in liver and mammary tissues (qualitative),[9],available
same,Induction of CYP1B1 expression,CYP1B1 [10],2.5 fold
same,Inhibition of P450 3A4 activity,P450 3A4 [12],weakly
same,Increase of CYP1A1 expression,CYP1A1 [13],4 fold
same,Increase of CYP1A1 levels in mammary tissues,CYP1A1 [15],6.84 fold
"O=C1C[C@@H](c2ccc(O)cc2)Oc2cc(O)ccc21 [LigF, liquiritigenin]",Effect on estrogen oxidative metabolism,[6],no effect
same,Effect on NQO1 activity in vitro,NQO1 [16],no effect
same,Presence in liver and mammary tissues (qualitative),[9],available
same,Induction of CYP1B1 expression,CYP1B1 [10],2 fold
same,Increase of CYP1A1 expression,CYP1A1 [13],did not affect
CC1(C)C=Cc2c(ccc3c2OC[C@@H](c2ccc(O)cc2O)C3)O1 [glabridin],Inhibition of P450 1A2 activity,P450 1A2,weakly
same,Presence in liver and mammary tissues (qualitative),[9],not detected
same,Inhibition of P450 3A4 activity,P450 3A4 [12],weakly
COc1cc(O)c(CC=C(C)C)c(O)c1C(=O)/C=C/c1ccc(O)cc1 [xanthohumol],NQO1 induction in the mammary gland,NQO1 [17],no NQO1 induction
same,NQO1 induction in liver tissues,NQO1 [1],significant NQO1 induction
